Lipid droplet: hepatic lipid droplet formation modulation | AML12 mouse hepatocytes, oleate lipid droplets, BODIPY imaging | inhibition, % at 6.5 µM | actives 0.4% (n = 240,000) | AID 1656;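 active = lipid droplet intensity inhibited by at least 50%, with more than 500 cells counted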
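Test system: AML12 mouse liver cells; schedule: overnight exposure; technique: high-content imaging of BODIPY-stained droplets and DAPI nuclei; read-out: % inhibition of corrected integrated BODIPY droplet signal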
TbMetRS inhib: Trypanosoma brucei MetRS inhibition. inhibition, % at 11.9 µM. purified T. brucei MetRS, ATP depletion, Kinase-Glo luminescence. actives 0.4% (n = 360,000);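 active = inhibition above a per-plate cutoff of the control wells' mean inhibition plus 3 SD, cut at about 5.5% in these data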;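 note: 0% = DMSO wells median and 100% = median of wells with control inhibitor compound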
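Measured by: Kinase-Glo luciferase luminescence reporting remaining unconsumed ATP. Material: purified T. brucei MetRS enzyme. Doses: 11.9 µM compound single dose, 0.9% DMSO. Medium: HEPES buffer containing pyrophosphatase, BSA, spermine, DTT. Times: 15 min preincubation, 2 h reaction, all 25 °C. Reagent: methionine, ATP and bulk E. coli tRNA.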
NS3 helicase inh: HCV NS3 helicase inhibition; NS3 helicase DNA unwinding, Cy5 molecular beacon fluorescence; inhibition, % at 10.9 µM; actives 0.56% (n = 290,000); AID 1800;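 active = inhibition above the mean of all tested compounds plus 3 SD, set per campaign, cut at about 35% in these data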;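 note: 0% = DMSO wells and 100% = thioflavine S control wells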
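Test system: hepatitis C virus NS3 helicase domain fragment enzyme. Also added: annealed dual-labelled DNA beacon duplex, ATP-started. Timing: 60 min unwinding reaction at 25 °C after ATP addition. Technique: Cy5 fluorescence. Measure: % inhibition of unwinding.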
HCV core dimer: blocks dimerization of HCV core protein | actives 0.33% (n = 300,000) | TR-FRET GST/Flag-core106 dimerization, 1536-well | inhibition, % at 5 µM;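 active = inhibition above the mean of all tested compounds plus 3 SD, set per screening campaign, cut at about 45% in these data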
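Test system: GST/Flag-tagged HCV core106 proteins; Medium: KF-containing HEPES buffer, pH 7.45, DTT, CHAPS, BSA; Times: compound-protein-antibody incubation 4 h at 22.5 °C; Detection: TR-FRET 671 and 617 nm emission; Benchmarks: wells lacking GST-core106 and wells with excess unlabelled core106.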
TbMetRS confirm: Trypanosoma brucei MetRS inhibition confirmed; shares compounds with TbMetRS inhib; T. brucei MetRS enzyme, luminescence (ATP depletion); inhibition, % at 11.9 µM; actives 93% (n = 1,400); AID 624412; in the data active = inhibition above about 7%
Jurkat cytotox: kills Jurkat cells in T. brucei MetRS counterscreen. shares compounds with TbMetRS inhib. Jurkat cells viability, ATP luminescence. inhibition, % at 8.3 µM. actives 12% (n = 1,400). AID 624413; in the data active = inhibition above about 15%;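 note: 0% = vehicle and 100% = reference inhibitor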
Tb MetRS inh FP: T. brucei MetRS inhibition, orthogonal assay. shares compounds with TbMetRS inhib. purified T. brucei MetRS, fluorescence polarization. inhibition, % at 11.9 µM. actives 44% (n = 1,400). AID 651607; in the data active = inhibition above about 17%;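 note: 0% = vehicle wells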
* marks the source's active call; other numbers are inactive results; nt = no result given. Shown are actives, neighbours in structure and some others; about 1.3% of the full set was active somewhere.

SMILES	Lipid droplet	TbMetRS inhib	NS3 helicase inh	HCV core dimer	TbMetRS confirm	Jurkat cytotox	Tb MetRS inh FP
Cc1ccc(-n2ncc3c(NCCCN4CCCC4=O)ncnc32)c(C)c1	-3	-1	-5	5	nt	nt	nt
Nc1ccc(C(=O)OCc2nc3c(ccc4ccccc43)[nH]2)cc1	-56	7.1*	-5	-5	10*	20*	11
COC(=O)c1ccc(-n2cncn2)c([N+](=O)[O-])c1	8	16*	-2	-1	35*	-5	6
CCCCNC(=O)C1(C)CCCCN1C(=O)c1ccc2c(c1)CCO2 (stereo not drawn)	nt	0	nt	nt	nt	nt	nt
O=S(=O)(c1ccc2c(c1)OCCO2)N1CCC(c2nc3ccccc3[nH]2)CC1	8	-1	-3	1	nt	nt	nt
O=C(CCCOc1ccc(Cl)cc1Cl)N/N=C/c1ccccc1O	-70	37*	-7	-9	80*	82*	76*
COc1ccc(C(=O)N/C(=C\c2cccs2)c2nc3ccccc3[nH]2)cc1OC	nt	8.2*	-1	-26	16*	0	2
CCCn1c(N2CCN(CC(=O)c3c(C)n(C)c4ccccc34)CC2)nc2c1c(=O)[nH]c(=O)n2C	nt	-1	3	3	nt	nt	nt
C=CCn1c(NCc2ccccc2O)nc2ccccc21	-14	0	1	9	nt	nt	nt
CCN(CC)C(=O)CCCOc1ccc(Cl)cc1Cl	nt	9.1*	-5	-1	16*	13	5
COC(=O)[C@]12CCCCC=C1N(Cc1ccccc1)C(=O)[C@H](CC(=O)NCC1CCCCC1)C2	nt	0	nt	nt	nt	nt	nt
CN(CCc1nc2ccc(Cl)cc2[nH]1)Cc1nc(CC2CC2)no1	-7	42*	0	5	62*	-1	28*
CCCCN(C(=O)c1ccc2c(c1)OCO2)C1CCS(=O)(=O)C1 (stereo not drawn)	nt	0	nt	-3	nt	nt	nt
CN(C)CCNC(=O)c1ccc(COc2ccc(Cl)cc2Cl)cc1	nt	9.7*	-87	-5	16*	27*	13
O=C(NN1C(=O)/C(=C/c2ccc(O)cc2)SC1=S)c1ccccc1O	9	44*	33	-18	58*	-1	33*
CC1(C(=O)NCc2ccco2)Cc2c(-c3ccccc3)ccnc2O1 (stereo not drawn)	nt	0	nt	nt	nt	nt	nt
O=C(CCC(=O)c1cccs1)NCC(=O)Nc1ccc(F)c(F)c1F	10	1	7	-7	nt	nt	nt
O=C(C(=O)N1CCN(c2ccccc2F)CC1)c1c[nH]c2ccccc12	4	7.3*	-16	-1	11*	6	3
COc1ccc(S(=O)(=O)N2CCCCCC2)cc1C(=O)N(C)CCOc1ccccc1	nt	-1	nt	0	nt	nt	nt
CCCn1c(SCC(=O)NC(C)(C)C)nnc1-c1ccco1	0	0	-8	1	nt	nt	nt
CN(C)S(=O)(=O)c1cccc(NC(=O)Cc2ccc(Cl)cc2)c1	6	15*	-7	0	27*	3	21*
COC(=O)c1cc(-c2ccc(Cl)cc2Cl)n[nH]1	15	12*	9	1	29*	7	18*
CCOC(=O)CCCCCC(=O)Nc1ccc2c(c1)C(=O)N([C@@H](C)CO)C[C@H](C)[C@H](CN(C)C(=O)NC(C)C)OCCCC[C@H](C)O2	nt	-1	nt	nt	nt	nt	nt
COc1ccc(N2CCN(C(=O)c3ccccc3)CC2)c([N+](=O)[O-])c1	12	8.2*	-14	0	9.3*	6	10
Cc1cc2oc(=O)cc(CN3CCN(S(=O)(=O)c4cccs4)CC3)c2cc1C	13	0	-5	9	nt	nt	nt
SMILES	Lipid droplet	TbMetRS inhib	NS3 helicase inh	HCV core dimer	TbMetRS confirm	Jurkat cytotox	Tb MetRS inh FP
COc1ccc(Cc2c(-c3cccc(Cl)c3)nc3ccc(Cl)cn23)c(C)c1	nt	1	nt	nt	nt	nt	nt
CCOC(=O)C1=CCC(c2ccccc2)N(S(=O)(=O)c2ccc(C)cc2)[C@H]1CC (stereo partly drawn)	nt	-1	nt	nt	nt	nt	nt
COc1cccc(C2c3[nH]c4ccccc4c3C[C@H]3C(=O)N(C)CC(=O)N23)c1 (stereo partly drawn)	nt	16*	0	4	31*	2	10
CC(=O)NCCNc1nc2cc(-c3ccc(C(=O)N4CCN(C)CC4)cc3)sc2c(=O)n1C	nt	0	nt	nt	nt	nt	nt
Nc1nc2ccccc2cc1C(=O)NCc1ccc(-c2ccccc2)cc1	nt	-1	nt	nt	nt	nt	nt
Cc1[nH]c2ccccc2c1C(=O)C(=O)N1CCN(c2ccccc2)CC1	-14	12*	-1	-10	19*	-12	10
O=C(c1ccccc1)c1nn(-c2ccccc2)c2nnc(Cc3ccccc3)c(=O)n12	-15	6.5*	-4	23	16*	15*	6
O=[N+]([O-])c1ccc(OCc2cnc(Cl)s2)c([N+](=O)[O-])c1	-3	6.7*	0	5	18*	1	16
Cc1ccc(S(=O)(=O)Nc2cccc3ncccc23)cc1	-12	0	11	0	nt	nt	nt
COc1ccc(C(NC(=O)C2CCN(C/C=C/c3ccc(OC(C)=O)c(OC)c3)CC2)c2ccccn2)cc1 (stereo not drawn)	nt	0	nt	nt	nt	nt	nt
COC(=O)c1c(N2C(=O)Nc3ccccc3N2O)sc2c1CCCC2	-1	1	-7	12	nt	nt	nt
O=c1[nH]c(Cc2cccc(C(F)(F)F)c2)nc2ccccc12	4	51*	11	3	55*	-5	27*
CCOC(=O)C1=C(C)c2ccccc2N(C(=O)OC)C1(C)C(=O)OCC (stereo not drawn)	nt	-1	nt	nt	nt	nt	nt
O=C(NN1C(=O)/C(=C/c2ccc(O)cc2)SC1=S)c1cccc(O)c1	-12	6.7*	17	-22	14*	8	24*
Nc1nnc(CC(=O)N/N=C/c2ccc(-c3ccc(Cl)cc3Cl)o2)s1	16	11*	13	15	3	4	5
CCn1c(N2CCN(CC(=O)c3c[nH]c4ccccc34)CC2)nc2c1c(=O)[nH]c(=O)n2C	nt	7.8*	2	3	19*	0	5
Cc1ccc(Cn2nc(C)c3cc(C(=O)OCC(N)=O)sc32)cc1	1	-1	6	5	nt	nt	nt
Cc1ccc(C(=O)N/C(=C\c2cccnc2)c2nc3ccccc3[nH]2)cc1	11	15*	5	-5	35*	-4	11
O=C(CSc1nnc(Cc2ccc(Cl)cc2)o1)Nc1ccccc1	21	7.5*	2	-2	14*	1	10
CCOC(=O)C(/C=C(\C#N)C(=O)OCC)=C(/N)N1CCN(c2ccc(Cl)cc2)CC1	-3	40*	-4	-6	49*	-3	24*
CCOC(=O)C(Cc1ccc(NC(=O)/C(=C/c2ccc(OC(C)=O)cc2)NC(C)=O)cc1)N1C(=O)c2ccccc2C1=O (stereo not drawn)	nt	-1	-16	5	nt	nt	nt
O=[N+]([O-])c1[nH]cnc1/C=C/c1ccccc1	13	5.6*	2	-1	10*	4	0
COc1ccccc1NS(=O)(=O)c1cccc(NC(=O)Nc2ccc(Cl)cc2)c1	-6	51*	3	6	78*	4	103*
COc1ccc(CN2CCN(Cc3c[nH]c4ccccc34)CC2CCO)c(F)c1 (stereo not drawn)	-26	22*	-19	-6	42*	3	14

Assay outcomes deposited in PubChem by several laboratories.
